Test results reported in ChEMBL document CHEMBL5058577, “EUbOPEN Chemogenomics Library 2 (Multiplex)” (2022).

Tested on: Fibroblast
Assay: Multiplex assay against human fibroblast
Type: toxicity, cell-based
Outline: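 With compound added, live cells were imaged on a CQ1 microscope at 37°C and 5% CO2; staining with Hoechst33342, BioTracker Green Microtubule Cytoskeleton Dye, MitoTracker Red and Annexin V Alexa Fluor 680 had been done at seeding. The CellPathfinder machine-learning gating scheme split cells into Hoechst high-intensity objects or normal cells, normal cells into healthy, pyknosed or fragmented nuclei, and pyknosed cells into mitotic or apoptotic. The tubulin, mitochondrial-mass and membrane-permeability phenotypes are per cents of healthy-nucleus cells.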

[1] = 12 h, 1 µM, compound concentration 1 uM, replicate 1
[2] = 12 h, 1 µM, compound concentration 1 uM, replicate 2
[3] = 12 h, 10 µM, compound concentration 10 uM, replicate 1
[4] = 12 h, 10 µM, compound concentration 10 uM, replicate 2
[5] = 24 h, 1 µM, compound concentration 1 uM, replicate 1
[6] = 24 h, 1 µM, compound concentration 1 uM, replicate 2
[7] = 24 h, 10 µM, compound concentration 10 uM, replicate 1
[8] = 24 h, 10 µM, compound concentration 10 uM, replicate 2
[9] = 48 h, 1 µM, compound concentration 1 uM, replicate 1
[10] = 48 h, 1 µM, compound concentration 1 uM, replicate 2
[11] = 48 h, 10 µM, compound concentration 10 uM, replicate 1
[12] = 48 h, 10 µM, compound concentration 10 uM, replicate 2

Q: How did the “Population Apoptotic (%)” value [1] turn out when `CCCCC(=O)N(Cc1ccc(-c2ccccc2-c2nnn[nH]2)cc1)[C@H](C(=O)O)C(C)C` was run?
A: Its value is 45%.

Q: And the “Population Fragmented Nuclei (%)” value [1]?
A: Its value is 9%.

Q: And the “Population Healthy Nuclei (%)” value [1]?
A: Its value is 74%.

Q: And the “Population Hoechst High Intensity Objects (%)” value [1]?
A: Its value is 4%.

Q: What about the “Population Membrane Permeable-Phenotype (%)” value [1] of the same compound?
A: Its value is 0%.

Q: And the “Population Mitochondria Different-Phenotype (%)” value [1]?
A: The value was 0%.

Q: What about the “Population Mitotic Cells (%)” value [1] of the same compound?
A: Its value is 54%.

Q: And the “Population Normal (%)” value [1]?
A: The value was 95%.

Q: What about the “Population Pyknosed Nuclei (%)” value [1] of the same compound?
A: Its value is 16%.

Q: And the “Population Tubulin-Different-Phenotype (%)” value [1]?
A: The value was 20%.

Q: What about the “Total Cell Count” value [1] of the same compound?
A: The value was 143.

Q: What about the “Population Apoptotic (%)” value [2] of the same compound?
A: The value was 44%.

Q: What about the “Population Fragmented Nuclei (%)” value [2] of the same compound?
A: The value was 21%.

Q: And the “Population Healthy Nuclei (%)” value [2]?
A: The value was 54%.

Q: What about the “Population Hoechst High Intensity Objects (%)” value [2] of the same compound?
A: The value was 3%.

Q: And the “Population Membrane Permeable-Phenotype (%)” value [2]?
A: The value was 8%.

Q: And the “Population Mitochondria Different-Phenotype (%)” value [2]?
A: Its value is 6%.

Q: What about the “Population Mitotic Cells (%)” value [2] of the same compound?
A: The value was 55%.

Q: What about the “Population Normal (%)” value [2] of the same compound?
A: Its value is 96%.

Q: And the “Population Pyknosed Nuclei (%)” value [2]?
A: The value was 24%.

Q: And the “Population Tubulin-Different-Phenotype (%)” value [2]?
A: The value was 36%.

Q: What about the “Total Cell Count” value [2] of the same compound?
A: The value was 156.

Q: What about the “Population Apoptotic (%)” value [3] of the same compound?
A: Its value is 37%.

Q: And the “Population Fragmented Nuclei (%)” value [3]?
A: Its value is 20%.

Q: And the “Population Healthy Nuclei (%)” value [3]?
A: The value was 56%.

Q: And the “Population Hoechst High Intensity Objects (%)” value [3]?
A: Its value is 0%.

Q: What about the “Population Membrane Permeable-Phenotype (%)” value [3] of the same compound?
A: Its value is 3%.

Q: And the “Population Mitochondria Different-Phenotype (%)” value [3]?
A: Its value is 3%.

Q: What about the “Population Mitotic Cells (%)” value [3] of the same compound?
A: Its value is 62%.

Q: What about the “Population Normal (%)” value [3] of the same compound?
A: Its value is 100%.

Q: And the “Population Pyknosed Nuclei (%)” value [3]?
A: The value was 22%.

Q: What about the “Population Tubulin-Different-Phenotype (%)” value [3] of the same compound?
A: Its value is 23%.

Q: And the “Total Cell Count” value [3]?
A: The value was 106.

Q: And the “Population Fragmented Nuclei (%)” value [4]?
A: The value was 27%.

Q: What about the “Population Healthy Nuclei (%)” value [4] of the same compound?
A: The value was 42%.

Q: What about the “Population Hoechst High Intensity Objects (%)” value [4] of the same compound?
A: Its value is 3%.

Q: And the “Population Membrane Permeable-Phenotype (%)” value [4]?
A: Its value is 11%.

Q: What about the “Population Mitochondria Different-Phenotype (%)” value [4] of the same compound?
A: The value was 11%.

Q: And the “Population Normal (%)” value [4]?
A: The value was 96%.

Q: And the “Population Pyknosed Nuclei (%)” value [4]?
A: Its value is 29%.

Q: And the “Population Tubulin-Different-Phenotype (%)” value [4]?
A: Its value is 51%.

Q: What about the “Total Cell Count” value [4] of the same compound?
A: Its value is 130.

Q: And the “Population Apoptotic (%)” value [5]?
A: The value was 66%.

Q: And the “Population Fragmented Nuclei (%)” value [5]?
A: The value was 15%.

Q: What about the “Population Healthy Nuclei (%)” value [5] of the same compound?
A: The value was 70%.

Q: And the “Population Hoechst High Intensity Objects (%)” value [5]?
A: Its value is 0%.

Q: What about the “Population Membrane Permeable-Phenotype (%)” value [5] of the same compound?
A: Its value is 1%.

Q: What about the “Population Mitochondria Different-Phenotype (%)” value [5] of the same compound?
A: Its value is 2%.

Q: What about the “Population Mitotic Cells (%)” value [5] of the same compound?
A: Its value is 33%.

Q: And the “Population Normal (%)” value [5]?
A: The value was 99%.

Q: And the “Population Pyknosed Nuclei (%)” value [5]?
A: Its value is 14%.

Q: And the “Population Tubulin-Different-Phenotype (%)” value [5]?
A: The value was 17%.

Q: What about the “Total Cell Count” value [5] of the same compound?
A: Its value is 146.

Q: What about the “Population Apoptotic (%)” value [6] of the same compound?
A: Its value is 38%.

Q: What about the “Population Fragmented Nuclei (%)” value [6] of the same compound?
A: Its value is 21%.

Q: And the “Population Healthy Nuclei (%)” value [6]?
A: Its value is 52%.

Q: And the “Population Hoechst High Intensity Objects (%)” value [6]?
A: The value was 2%.

Q: What about the “Population Membrane Permeable-Phenotype (%)” value [6] of the same compound?
A: Its value is 2%.

Q: And the “Population Mitochondria Different-Phenotype (%)” value [6]?
A: The value was 1%.

Q: And the “Population Mitotic Cells (%)” value [6]?
A: The value was 61%.

Q: What about the “Population Normal (%)” value [6] of the same compound?
A: The value was 97%.

Q: And the “Population Pyknosed Nuclei (%)” value [6]?
A: Its value is 25%.

Q: What about the “Population Tubulin-Different-Phenotype (%)” value [6] of the same compound?
A: The value was 25%.

Q: And the “Total Cell Count” value [6]?
A: Its value is 145.

Q: And the “Population Apoptotic (%)” value [7]?
A: Its value is 48%.

Q: What about the “Population Fragmented Nuclei (%)” value [7] of the same compound?
A: Its value is 18%.

Q: And the “Population Healthy Nuclei (%)” value [7]?
A: Its value is 56%.

Q: What about the “Population Hoechst High Intensity Objects (%)” value [7] of the same compound?
A: The value was 2%.

Q: What about the “Population Membrane Permeable-Phenotype (%)” value [7] of the same compound?
A: Its value is 0%.

Q: What about the “Population Mitochondria Different-Phenotype (%)” value [7] of the same compound?
A: Its value is 1%.

Q: What about the “Population Mitotic Cells (%)” value [7] of the same compound?
A: The value was 51%.

Q: And the “Population Normal (%)” value [7]?
A: The value was 97%.

Q: And the “Population Pyknosed Nuclei (%)” value [7]?
A: Its value is 25%.

Q: And the “Population Tubulin-Different-Phenotype (%)” value [7]?
A: The value was 31%.

Q: And the “Total Cell Count” value [7]?
A: Its value is 110.

Q: And the “Population Apoptotic (%)” value [8]?
A: Its value is 35%.

Q: And the “Population Fragmented Nuclei (%)” value [8]?
A: The value was 25%.

Q: What about the “Population Healthy Nuclei (%)” value [8] of the same compound?
A: Its value is 44%.

Q: What about the “Population Hoechst High Intensity Objects (%)” value [8] of the same compound?
A: The value was 4%.

Q: And the “Population Membrane Permeable-Phenotype (%)” value [8]?
A: The value was 9%.

Q: And the “Population Mitochondria Different-Phenotype (%)” value [8]?
A: Its value is 10%.

Q: What about the “Population Mitotic Cells (%)” value [8] of the same compound?
A: The value was 64%.

Q: And the “Population Normal (%)” value [8]?
A: The value was 95%.

Q: What about the “Population Pyknosed Nuclei (%)” value [8] of the same compound?
A: Its value is 29%.

Q: What about the “Population Tubulin-Different-Phenotype (%)” value [8] of the same compound?
A: The value was 65%.

Q: What about the “Total Cell Count” value [8] of the same compound?
A: The value was 130.

Q: What about the “Population Apoptotic (%)” value [9] of the same compound?
A: Its value is 80%.

Q: And the “Population Fragmented Nuclei (%)” value [9]?
A: Its value is 18%.

Q: What about the “Population Healthy Nuclei (%)” value [9] of the same compound?
A: The value was 71%.

Q: And the “Population Hoechst High Intensity Objects (%)” value [9]?
A: Its value is 6%.

Q: What about the “Population Membrane Permeable-Phenotype (%)” value [9] of the same compound?
A: The value was 0%.

Q: And the “Population Mitochondria Different-Phenotype (%)” value [9]?
A: The value was 1%.

Q: And the “Population Mitotic Cells (%)” value [9]?
A: The value was 20%.

Q: What about the “Population Normal (%)” value [9] of the same compound?
A: Its value is 93%.

Q: And the “Population Pyknosed Nuclei (%)” value [9]?
A: The value was 10%.

Q: And the “Population Tubulin-Different-Phenotype (%)” value [9]?
A: The value was 17%.

Q: And the “Total Cell Count” value [9]?
A: Its value is 153.

Q: And the “Population Apoptotic (%)” value [10]?
A: The value was 40%.

Q: And the “Population Fragmented Nuclei (%)” value [10]?
A: Its value is 27%.

Q: What about the “Population Healthy Nuclei (%)” value [10] of the same compound?
A: The value was 51%.

Q: And the “Population Hoechst High Intensity Objects (%)” value [10]?
A: The value was 3%.

Q: What about the “Population Membrane Permeable-Phenotype (%)” value [10] of the same compound?
A: Its value is 1%.

Q: What about the “Population Mitochondria Different-Phenotype (%)” value [10] of the same compound?
A: Its value is 3%.

Q: What about the “Population Mitotic Cells (%)” value [10] of the same compound?
A: Its value is 59%.

Q: And the “Population Normal (%)” value [10]?
A: The value was 96%.

Q: What about the “Population Pyknosed Nuclei (%)” value [10] of the same compound?
A: Its value is 21%.

Q: And the “Population Tubulin-Different-Phenotype (%)” value [10]?
A: The value was 33%.

Q: What about the “Total Cell Count” value [10] of the same compound?
A: The value was 155.

Q: What about the “Population Apoptotic (%)” value [11] of the same compound?
A: Its value is 64%.

Q: And the “Population Fragmented Nuclei (%)” value [11]?
A: The value was 28%.

Q: And the “Population Healthy Nuclei (%)” value [11]?
A: The value was 56%.

Q: What about the “Population Hoechst High Intensity Objects (%)” value [11] of the same compound?
A: The value was 4%.

Q: What about the “Population Membrane Permeable-Phenotype (%)” value [11] of the same compound?
A: Its value is 0%.

Q: What about the “Population Mitochondria Different-Phenotype (%)” value [11] of the same compound?
A: Its value is 5%.

Q: What about the “Population Mitotic Cells (%)” value [11] of the same compound?
A: The value was 35%.

Q: What about the “Population Normal (%)” value [11] of the same compound?
A: The value was 95%.

Q: What about the “Population Pyknosed Nuclei (%)” value [11] of the same compound?
A: The value was 15%.

Q: What about the “Population Tubulin-Different-Phenotype (%)” value [11] of the same compound?
A: The value was 30%.

Q: And the “Total Cell Count” value [11]?
A: Its value is 112.

Q: What about the “Population Apoptotic (%)” value [12] of the same compound?
A: The value was 57%.

Q: What about the “Population Fragmented Nuclei (%)” value [12] of the same compound?
A: The value was 39%.

Q: And the “Population Healthy Nuclei (%)” value [12]?
A: Its value is 39%.

Q: What about the “Population Membrane Permeable-Phenotype (%)” value [12] of the same compound?
A: The value was 7%.

Q: And the “Population Mitotic Cells (%)” value [12]?
A: Its value is 42%.

Q: And the “Population Pyknosed Nuclei (%)” value [12]?
A: The value was 20%.

Q: What about the “Population Tubulin-Different-Phenotype (%)” value [12] of the same compound?
A: Its value is 69%.

Q: And the “Total Cell Count” value [12]?
A: The value was 141.
